Data published in paper PMC9116722 (Cancer chemotherapy and pharmacology, 2022).

Assay: Adverse events
Format: in vivo, human
Details: BRCAmut and BRCAwt combined
Summary of the method: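 Patients with germline BRCA-mutated cancers, or BRCA-wildtype TNBC or platinum-refractory ovarian cancer, took oral drug continuously twice daily in 28-day cycles. There were nine dose levels from 50 to 500 mg BID under 3+3 escalation, run separately per cohort after the first DLT. Toxicities were graded by CTCAE v4.0, with DLTs assessed during cycle 1.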

In the case of C[C@]1(c2nc3c(C(N)=O)cccc3[nH]2)CCCN1 [veliparib], the “Abdominal pain, Any Grade” value was 6 (6) number of patients (%), the “Abdominal pain, Grade 1” value was 3 (3) number of patients (%) and the “Abdominal pain, Grade 2” value was 1 (1) number of patients (%). The “Abdominal pain, Grade 3” value was 2 (2) number of patients (%), the “Abdominal pain, Grade 4” value was 0 (0) number of patients (%) and the “Alkaline phosphatase increased, Any Grade” value was 6 (6) number of patients (%). The “Alkaline phosphatase increased, Grade 1” value was 3 (3) number of patients (%), the “Alkaline phosphatase increased, Grade 2” value was 2 (2) number of patients (%) and the “Alkaline phosphatase increased, Grade 3” value was 1 (1) number of patients (%). For the same molecule, the “Alkaline phosphatase increased, Grade 4” value was 0 (0) number of patients (%), the “Anemia, Any Grade” value was 31 (32) number of patients (%) and the “Anemia, Grade 1” value was 19 (19) number of patients (%). For the same molecule, the “Anemia, Grade 2” value was 10 (10) number of patients (%), the “Anemia, Grade 3” value was 1 (1) number of patients (%) and the “Anemia, Grade 4” value was 1 (1) number of patients (%). The “Anorexia, Any Grade” value was 20 (20) number of patients (%), the “Anorexia, Grade 1” value was 17 (17) number of patients (%) and the “Anorexia, Grade 2” value was 3 (3) number of patients (%). The “Anorexia, Grade 3” value was 0 (0) number of patients (%), the “Anorexia, Grade 4” value was 0 (0) number of patients (%) and the “Any adverse event, Any Grade” value was 92 (94) number of patients (%). The “Any adverse event, Grade 1” value was 86 (88) number of patients (%), the “Any adverse event, Grade 2” value was 54 (55) number of patients (%) and the “Any adverse event, Grade 4” value was 3 (3) number of patients (%). The “Aspartate aminotransferase increased, Any Grade” value was 9 (9) number of patients (%), the “Aspartate aminotransferase increased, Grade 1” value was 8 (8) number of patients (%) and the “Aspartate aminotransferase increased, Grade 2” value was 0 (0) number of patients (%). The “Aspartate aminotransferase increased, Grade 3” value was 1 (1) number of patients (%), the “Aspartate aminotransferase increased, Grade 4” value was 0 (0) number of patients (%) and the “Constipation, Any Grade” value was 9 (9) number of patients (%). For the same molecule, the “Constipation, Grade 1” value was 8 (8) number of patients (%), the “Constipation, Grade 2” value was 1 (1) number of patients (%) and the “Constipation, Grade 3” value was 0 (0) number of patients (%). For the same molecule, the “Constipation, Grade 4” value was 0 (0) number of patients (%), the “Diarrhea, Any Grade” value was 19 (19) number of patients (%) and the “Diarrhea, Grade 1” value was 16 (16) number of patients (%). For the same molecule, the “Diarrhea, Grade 2” value was 3 (3) number of patients (%), the “Diarrhea, Grade 3” value was 0 (0) number of patients (%) and the “Diarrhea, Grade 4” value was 0 (0) number of patients (%). The “Dizziness, Any Grade” value was 9 (9) number of patients (%), the “Dizziness, Grade 1” value was 8 (8) number of patients (%) and the “Dizziness, Grade 2” value was 1 (1) number of patients (%). The “Dizziness, Grade 3” value was 0 (0) number of patients (%), the “Dizziness, Grade 4” value was 0 (0) number of patients (%) and the “Dry mouth, Any Grade” value was 8 (8) number of patients (%). For the same molecule, the “Dry mouth, Grade 1” value was 8 (8) number of patients (%), the “Dry mouth, Grade 2” value was 0 (0) number of patients (%) and the “Dry mouth, Grade 3” value was 0 (0) number of patients (%). For the same molecule, the “Dry mouth, Grade 4” value was 0 (0) number of patients (%), the “Dysgeusia, Any Grade” value was 16 (16) number of patients (%) and the “Dysgeusia, Grade 1” value was 16 (16) number of patients (%). For the same molecule, the “Dysgeusia, Grade 2” value was 0 (0) number of patients (%), the “Dysgeusia, Grade 3” value was 0 (0) number of patients (%) and the “Dysgeusia, Grade 4” value was 0 (0) number of patients (%). The “Dyspepsia, Any Grade” value was 6 (6) number of patients (%), the “Dyspepsia, Grade 1” value was 6 (6) number of patients (%) and the “Dyspepsia, Grade 2” value was 0 (0) number of patients (%). For the same molecule, the “Dyspepsia, Grade 3” value was 0 (0) number of patients (%), the “Dyspepsia, Grade 4” value was 0 (0) number of patients (%) and the “Dyspnea, Any Grade” value was 5 (5) number of patients (%). The “Dyspnea, Grade 1” value was 2 (2) number of patients (%), the “Dyspnea, Grade 2” value was 1 (1) number of patients (%) and the “Dyspnea, Grade 3” value was 1 (1) number of patients (%). The “Dyspnea, Grade 4” value was 1 (1) number of patients (%), the “Fatigue, Any Grade” value was 44 (45) number of patients (%) and the “Fatigue, Grade 1” value was 33 (34) number of patients (%). The “Fatigue, Grade 2” value was 9 (9) number of patients (%), the “Fatigue, Grade 3” value was 2 (2) number of patients (%) and the “Fatigue, Grade 4” value was 0 (0) number of patients (%). For the same molecule, the “Headache, Any Grade” value was 9 (9) number of patients (%), the “Headache, Grade 1” value was 7 (7) number of patients (%) and the “Headache, Grade 2” value was 1 (1) number of patients (%). For the same molecule, the “Headache, Grade 3” value was 1 (1) number of patients (%), the “Headache, Grade 4” value was 0 (0) number of patients (%) and the “Hyperglycemia, Any Grade” value was 10 (10) number of patients (%). For the same molecule, the “Hyperglycemia, Grade 1” value was 9 (9) number of patients (%), the “Hyperglycemia, Grade 2” value was 1 (1) number of patients (%) and the “Hyperglycemia, Grade 3” value was 0 (0) number of patients (%). The “Hyperglycemia, Grade 4” value was 0 (0) number of patients (%), the “Hyponatremia, Any Grade” value was 7 (7) number of patients (%) and the “Hyponatremia, Grade 1” value was 7 (7) number of patients (%). The “Hyponatremia, Grade 2” value was 0 (0) number of patients (%), the “Hyponatremia, Grade 3” value was 0 (0) number of patients (%) and the “Hyponatremia, Grade 4” value was 0 (0) number of patients (%). The “Hypophosphatemia, Any Grade” value was 8 (8) number of patients (%) and the “Hypophosphatemia, Grade 1” value was 2 (2) number of patients (%).
